Activity calls are given as the source filed them. No cut-off for these calls is given here.
Experiments:
[1] = biological target: T1, Adrenergic receptor alpha-1 (Rattus norvegicus) (UniProt P15823+P23944+P43140); experiment: Agonism at Alpha-1 adrenoceptor determined in rat anococcygeus preparation; Inactive.; type: functional
In short: (§1)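 Isolated tissue agonist test, potency compared directly with the standard in the same experiment. Standard dose-response curves were run before and after the test compound's curve. Rat anococcygeus (male Sprague-Dawley, 200-250 g; Krebs, 30 °C, 95% O2/5% CO2) was compared with phenylephrine. Field-stimulated mouse vas deferens (0.1 Hz, Mg-free Krebs, 30 °C) was compared with clonidine.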

[2] = Selectivity between pre- and post-synaptic sites of action.; type: functional
[3] = biological target: T1, Adrenergic receptor alpha-1 (Rattus norvegicus); experiment: In vitro inhibition of the contractile effect of phenylephrine on the isolated rat anococcygeus; potency relative to idazoxan.; type: functional
[4] = biological target: T2, Alpha-2 adrenergic receptor (Mus musculus, UniProt P30545+Q01338+Q01337); experiment: Alpha-2 adrenergic receptor […] in mouse vas deferens relative to clonidine; type: functional, tissue-based; in short: as §1
T2 sequence (P30545 whole entry): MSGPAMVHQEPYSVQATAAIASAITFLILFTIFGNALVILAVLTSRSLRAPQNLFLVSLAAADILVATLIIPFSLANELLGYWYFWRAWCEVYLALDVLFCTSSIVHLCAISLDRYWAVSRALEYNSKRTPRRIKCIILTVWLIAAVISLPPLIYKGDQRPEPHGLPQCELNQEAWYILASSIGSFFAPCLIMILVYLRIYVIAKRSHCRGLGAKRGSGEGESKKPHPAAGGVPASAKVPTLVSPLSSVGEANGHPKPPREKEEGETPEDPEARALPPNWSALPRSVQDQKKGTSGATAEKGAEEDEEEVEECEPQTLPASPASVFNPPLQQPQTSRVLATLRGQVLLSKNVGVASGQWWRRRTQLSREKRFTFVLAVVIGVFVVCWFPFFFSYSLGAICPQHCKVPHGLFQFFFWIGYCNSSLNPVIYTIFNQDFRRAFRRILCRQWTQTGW
T2 sequence (Q01338 whole entry): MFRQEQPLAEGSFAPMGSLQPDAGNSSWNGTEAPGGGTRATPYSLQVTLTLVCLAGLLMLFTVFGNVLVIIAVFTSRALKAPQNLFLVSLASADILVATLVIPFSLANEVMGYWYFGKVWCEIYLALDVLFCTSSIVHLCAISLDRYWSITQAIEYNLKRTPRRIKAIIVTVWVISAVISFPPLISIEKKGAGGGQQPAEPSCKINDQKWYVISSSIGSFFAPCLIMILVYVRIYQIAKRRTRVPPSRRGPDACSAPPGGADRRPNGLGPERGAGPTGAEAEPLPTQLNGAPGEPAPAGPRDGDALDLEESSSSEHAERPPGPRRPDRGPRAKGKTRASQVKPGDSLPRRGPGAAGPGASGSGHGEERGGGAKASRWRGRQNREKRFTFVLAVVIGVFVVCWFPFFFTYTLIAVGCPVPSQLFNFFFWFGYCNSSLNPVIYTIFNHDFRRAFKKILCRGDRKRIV
T2 sequence (Q01337 whole entry): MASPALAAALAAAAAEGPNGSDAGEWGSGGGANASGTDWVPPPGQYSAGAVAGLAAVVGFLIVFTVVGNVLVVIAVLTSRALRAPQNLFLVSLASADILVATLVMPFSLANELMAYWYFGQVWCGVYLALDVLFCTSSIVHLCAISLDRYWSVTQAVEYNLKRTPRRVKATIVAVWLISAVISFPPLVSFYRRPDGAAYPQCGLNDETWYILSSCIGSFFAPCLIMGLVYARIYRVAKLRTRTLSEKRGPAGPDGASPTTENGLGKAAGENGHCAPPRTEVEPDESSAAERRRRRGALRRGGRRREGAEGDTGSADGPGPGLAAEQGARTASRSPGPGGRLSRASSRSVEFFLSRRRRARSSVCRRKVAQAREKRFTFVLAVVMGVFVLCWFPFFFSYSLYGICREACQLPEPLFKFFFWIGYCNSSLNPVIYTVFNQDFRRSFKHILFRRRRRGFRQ

[5] = biological target: T3, Adrenergic receptor alpha-1 (Rattus norvegicus, UniProt P15823+P23944+P43140); experiment: Alpha-1 adrenergic receptor […] in rat anococcygeus assay; type: functional; in short: as §1
T3 sequence (P15823 whole entry): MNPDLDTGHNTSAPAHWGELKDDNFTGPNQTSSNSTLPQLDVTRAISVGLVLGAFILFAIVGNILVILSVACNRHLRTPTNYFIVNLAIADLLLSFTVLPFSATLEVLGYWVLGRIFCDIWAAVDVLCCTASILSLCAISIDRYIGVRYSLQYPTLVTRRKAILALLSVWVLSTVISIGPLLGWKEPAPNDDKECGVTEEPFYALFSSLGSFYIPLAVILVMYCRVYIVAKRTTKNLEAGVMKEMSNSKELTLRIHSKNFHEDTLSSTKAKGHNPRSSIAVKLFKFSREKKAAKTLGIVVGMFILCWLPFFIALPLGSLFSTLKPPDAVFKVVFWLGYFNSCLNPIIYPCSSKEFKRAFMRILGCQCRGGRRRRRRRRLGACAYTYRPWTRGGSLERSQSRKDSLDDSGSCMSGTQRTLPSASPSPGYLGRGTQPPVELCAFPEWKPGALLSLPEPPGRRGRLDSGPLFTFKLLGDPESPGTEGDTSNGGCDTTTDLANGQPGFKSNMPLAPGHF
T3 sequence (P23944 whole entry): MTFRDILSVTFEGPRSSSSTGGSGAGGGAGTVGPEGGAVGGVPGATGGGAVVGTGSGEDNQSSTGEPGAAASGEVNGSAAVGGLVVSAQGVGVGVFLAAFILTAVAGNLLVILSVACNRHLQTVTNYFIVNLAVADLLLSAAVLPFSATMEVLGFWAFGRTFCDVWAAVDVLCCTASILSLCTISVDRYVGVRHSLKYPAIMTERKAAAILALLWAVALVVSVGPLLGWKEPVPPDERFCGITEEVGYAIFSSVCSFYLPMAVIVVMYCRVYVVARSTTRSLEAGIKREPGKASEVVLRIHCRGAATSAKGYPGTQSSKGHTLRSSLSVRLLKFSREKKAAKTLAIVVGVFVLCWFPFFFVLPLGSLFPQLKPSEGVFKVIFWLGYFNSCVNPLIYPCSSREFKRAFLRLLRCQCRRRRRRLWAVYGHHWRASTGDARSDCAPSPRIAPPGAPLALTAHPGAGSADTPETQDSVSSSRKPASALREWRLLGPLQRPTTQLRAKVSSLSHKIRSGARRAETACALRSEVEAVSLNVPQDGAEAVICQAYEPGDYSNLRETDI
T3 sequence (P43140 whole entry): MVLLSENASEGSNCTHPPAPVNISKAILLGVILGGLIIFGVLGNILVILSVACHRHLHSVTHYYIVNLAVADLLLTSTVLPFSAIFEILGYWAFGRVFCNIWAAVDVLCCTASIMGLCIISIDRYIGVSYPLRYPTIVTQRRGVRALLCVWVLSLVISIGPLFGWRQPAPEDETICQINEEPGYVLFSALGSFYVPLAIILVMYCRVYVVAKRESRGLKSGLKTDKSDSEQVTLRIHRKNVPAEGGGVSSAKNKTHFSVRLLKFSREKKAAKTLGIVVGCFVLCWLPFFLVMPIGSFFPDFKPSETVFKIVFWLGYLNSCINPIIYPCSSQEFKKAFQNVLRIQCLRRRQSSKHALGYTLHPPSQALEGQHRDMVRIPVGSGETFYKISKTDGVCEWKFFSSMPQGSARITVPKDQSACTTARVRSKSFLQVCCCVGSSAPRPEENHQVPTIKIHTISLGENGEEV

[6] = Ratio of agonist potencies against alpha2 and alpha-1 adrenoceptors; type: functional
[7] = biological target: T4, Alpha-2 adrenergic receptor (Mus musculus) (UniProt P30545+Q01338+Q01337); experiment: Ability to antagonize the inhibitory effect of clonidine on the mouse vas deferens is the presynaptic alpha-2 adrenergic receptor antagonist potency relative to idazoxan = 1.; type: functional, tissue-based
In short: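 Male adult mouse vasa deferentia (MFI >30 g), 0.5 g initial tension, Mg-free Krebs, 30 °C, 95% O2/5% CO2. Field stimulation at 0.1 Hz, 3-ms pulses, 100-140 V set to give ~100-mg twitch, recorded isometrically.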

[8] = biological target: T4, Alpha-2 adrenergic receptor (Mus musculus); experiment: Presynaptic alpha-2 adrenergic receptor from mouse vas deferens agonistic activity relative to clonidine = 1.; type: functional, tissue-based; in short: as §1
[9] = biological target: T1, Adrenergic receptor alpha-1 (Rattus norvegicus); experiment: In vitro inhibition of the contractile effect of phenylephrine on the isolated rat anococcygeus; potency relative to idazoxan; Inactive.; type: functional
[10] = biological target: T1, Adrenergic receptor alpha-1 (Rattus norvegicus); experiment: Post-synaptic alpha-1 adrenergic receptor (rat anococcygeus) agonistic activity relative to phenylephrine; type: functional; in short: as §1
[11] = biological target: T1, Adrenergic receptor alpha-1 (Rattus norvegicus); experiment: Post-synaptic alpha-1 adrenergic receptor (rat anococcygeus) agonistic activity relative to phenylephrine; Inactive; type: functional; in short: as §1
[12] = biological target: T2, Alpha-2 adrenergic receptor; experiment: Alpha-2 adrenergic receptor […] in mouse vas deferens assay compared to clonidine; type: functional, tissue-based; in short: as §1
[13] = biological target: T4, Alpha-2 adrenergic receptor (Mus musculus); experiment: Presynaptic alpha-2 adrenergic receptor agonistic activity in mouse vas deferens relative to clonidine; type: functional, tissue-based; in short: as §1
[14] = biological target: T4, Alpha-2 adrenergic receptor (Mus musculus); experiment: Presynaptic alpha-2 adrenergic receptor agonist activity in isolated mouse vas deferens; type: functional, tissue-based
In short: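 Vasa deferentia from adult male MFI mice (>30 g) were held at 0.5 g initial tension in Mg-free Krebs solution at 30 °C, gassed with 95% O2/5% CO2. Tissues were field-stimulated at 0.1 Hz with 3-ms pulses, with voltage (100-140 V) set for about 100-mg twitches, recorded isometrically. Potency was expressed relative to the standard, run before and after each analogue curve in the same tissue.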

[15] = biological target: T4, Alpha-2 adrenergic receptor (Mus musculus); experiment: Inhibition of alpha-2 adrenergic receptor; type: functional

CCCCCC1(C2=NCCN2)Cc2ccccc2O1.Cl (centres undefined)
Agonist potency [1]: inactive
Ratio [2]: 0.44
Antagonist potency [3]: 1
pA2 [4]: 7.97
pA2 [5]: 6.47
Selectivity ratio [6]: 32
Antagonist potency [7]: 0.44
Agonist potency [8]: inactive

Cc1cc(Cl)cc2c1OC(C1=NCCN1)C2 (centres undefined)
Antagonist potency [9]: inactive
Agonist potency [10]: 1
Antagonist potency [7]: 0.5
Agonist potency [8]: inactive

CCCC1(C2=NCCN2)Cc2ccccc2O1.Cl (centres undefined)
Agonist potency [1]: inactive
Ratio [2]: 1.9
Antagonist potency [3]: 1
pA2 [4]: 8.63
pA2 [5]: 6.39
Selectivity ratio [6]: 175
Antagonist potency [7]: 1.9
Agonist potency [8]: inactive

COc1ccc2c(c1)CC(C1=NCCN1)O2 (centres undefined)
Agonist potency [11]: inactive
Ratio [2]: 5.2
Antagonist potency [3]: 0.023
Antagonist potency [7]: 0.12
Agonist potency [8]: inactive

CCC1(C2=NCCN2)Cc2ccccc2O1.Cl (centres undefined) [EFAROXAN HYDROCHLORIDE]
Agonist potency [1]: inactive
Ratio [2]: 6
Antagonist potency [3]: 0.3
pA2 [4]: 8.32
pA2 [5]: 5.91
Selectivity ratio [6]: 258
Antagonist potency [7]: 1.8
Agonist potency [8]: inactive

Cl.c1ccc2c(c1)OCC(C1=NCCN1)O2 (centres undefined) [IDAZOXAN HYDROCHLORIDE]
pA2 [12]: 7.98

CC1(C2=NCCN2)Cc2ccccc2O1 (centres undefined)
Agonist potency [11]: inactive
Ratio [2]: 0.71
Antagonist potency [3]: 0.35
Agonist potency [13]: 0.002
Antagonist potency [7]: 0.25

Clc1cccc(Cl)c1NC1=NCCN1
pD2 [14]: 8.8
IC40 [15]: 3.68 nM

Cl.Clc1ccc2c(c1)CC(C1=NCCN1)O2 (centres undefined)
Agonist potency [1]: inactive
Ratio [2]: 1.5
Antagonist potency [3]: 0.35
pA2 [4]: 7.8
pA2 [5]: 7.05
Selectivity ratio [6]: 5.6
Antagonist potency [7]: 0.53
Agonist potency [8]: inactive
